Data from ChEMBL document CHEMBL6177989, “Development of Diaryl Hydrazones for Alleviation of Mitochondrial Oxidative Stress in Preeclampsia” (2025).
Activity calls are given as the source filed them. The rule behind the calls is not given here.

Columns and labels:
[1] = Antioxidant activity assessed as trolox equivalent of ABTS radical scavenging activity at […] measured up to 12 mins by absorbance based analysis; assay type: functional
Method in brief: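 ABTS radical generated 12–24 h before assay; compounds tested at 500 μM final antioxidant concentration; absorbance read on plate reader at 25 °C. Percent scavenging standardized to Trolox scavenging to give Trolox equivalents; mean ± SD of three independent repeats.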

[2] = Antioxidant activity assessed as trolox equivalent of ORAC radical scavenging activity […] measured every 2 mins for 60 mins by UV-Vis / fluorescence plate reader based analysis; assay type: functional
Method in brief: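 ORAC: fluorescein with AAPH, fluorescence read 30 times; net AUC relative to AAPH control and no-AAPH maximum. Compounds at 80 μM; Trolox calibration (3.125–100 μM) of percent scavenging vs ln concentration gives Trolox equivalent concentration. 25 °C; mean ± SD, three independent repeats.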

[3] = Antioxidant activity assessed as trolox equivalent of DPPH radical scavenging activity […] measured every 15 mins for 60 mins by absorbance based assay; assay type: functional
Method in brief: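 DPPH radical scavenging by absorbance at 25 °C, compounds at 200 μM antioxidant concentration. Percent scavenging from control vs sample absorbance; 60 min value divided by 60 min Trolox value to give Trolox equivalents. Mean ± SD, four independent repeats.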

HTR-8/SVneo = assay: Antioxidant activity in H2O2 induced human HTR-8/SVneo cells assessed as reduction in sFLT-1 protein expression at 0.1 to 50 uM preincubated for 30 mins followed by H2O2 addition and measured after 20 hrs by ELISA method; assay type: functional, cell-based; conditions: dose 0.1-50 µM, time 20.5 hrs
Method in brief: (§1)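 HTR-8/SVneo cells in RPMI with 5% FBS, 37 °C, 5% CO2, pretreated 30 min with 0.1–50 μM compound, then 100 μM H2O2 for 20 h with compound present throughout. Supernatant sFLT-1 measured by human VEGFR1 ELISA; MitoTEMPO as reference antioxidant; 5 repeat experiments.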

[4] = Antioxidant activity in H2O2 induced human HTR-8/SVneo cells assessed as reduction in sFLT-1 protein expression at 0.1 to 50 uM preincubated for 30 mins followed by H2O2 addition and measured after 20 hrs by ELISA method relative to MitoTEMPO; assay type: functional; design: scale not given: the % may be the effect or the level left; conditions: dose 0.1-50 µM, time 20.5 hrs; method in brief: as §1
[5] = Antioxidant activity in H2O2 induced human HTR-8/SVneo cells assessed as reduction in mitochondrial derived ROS production at 50 uM preincubated for 30 mins followed by H2O2 addition and measured after 20 hrs by MitoSOX red staining based immunofluorescence analysis relative to control; assay type: functional; design: scale not given: the % may be the effect or the level left; conditions: time 20.5 hrs
Method in brief: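 HTR8 cells pretreated 30 min with 50 μM compound, then 100 μM H2O2 for 20 h. Mitochondrial superoxide imaged with MitoSOX Red by fluorescence microscopy at 20×; OD per cell surface area over 3 high-power fields per sample, n = 4 per group; median [IQR], Mann–Whitney U test.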

SMILES | Activity [1] | Activity [2] | Activity [3] | Activity (HTR-8/SVneo) | Activity [4] | Activity [5]
C/C(=N\Nc1cc(C)ccc1C)c1ccc([N+](=O)[O-])cc1 | Weak_effect | Active | Weak_effect | – | – | –
C(=N\Nc1ccccc1)/c1c[nH]c2ccccc12 | Active | Active | Active | – | – | –
COc1ccc(N/N=C(\C)c2cc3ccc(OC)cc3oc2=O)cc1 | Active | Active | Active | – | – | –
COc1ccc(/C=N/Nc2cccc(C(F)(F)F)c2)cc1OC | Active | Active | Active | Active | 10% | –
C/C(=N\Nc1ccccc1)c1ccc(C)cc1 | Active | Active | Active | – | – | –
Clc1ccc(N/N=C/c2ccc3ccccc3c2)cc1 | Active | – | Active | – | – | –
C/C(=N\Nc1cc(C)ccc1C)c1cccc([N+](=O)[O-])c1 | Weak_effect | Active | Weak_effect | – | – | –
C(=N\Nc1ccccc1)/c1ccc2ccccc2c1 | Active | Active | Active | – | – | –
O=[N+]([O-])c1ccc(/C=N/Nc2cccc(C(F)(F)F)c2)cc1 | Active | Active | Active | Active | – | –
FC(F)(F)c1ccccc1N/N=C/c1c2ccccc2cc2ccccc12 | Active | Weak_effect | Active | – | – | –
COc1ccc(N/N=C/c2ccc3ccccc3c2)cc1 | Active | Active | Active | – | – | –
Fc1c(F)c(F)c(/C=N/Nc2ccc(C(F)(F)F)cc2)c(F)c1F | Active | Active | Active | Active | – | –
FC(F)(F)c1cccc(N/N=C/c2ccc(/C=N/Nc3cccc(C(F)(F)F)c3)cc2)c1 | Active | Active | Active | Active | – | –
C/C(=N\Nc1ccccc1)c1ccc(Cl)cc1 | Active | Active | Active | – | – | –
CN(C)c1ccc(/C=N/Nc2ccccc2C(F)(F)F)cc1 | Active | Active | Active | Active | – | –
COc1ccc(/C=N/Nc2ccc(C(F)(F)F)cc2)c(O)c1 | Active | Active | Active | Active | – | –
Cc1ccc(C)c(N/N=C/c2ccc3ccccc3c2)c1 | Active | Active | Active | – | – | –
COc1ccc(N/N=C/c2ccc(/C=N/Nc3ccc(OC)cc3)cc2)cc1 | Active | Active | Active | – | – | –
COc1ccc(N/N=C(\C)c2ccc([N+](=O)[O-])cc2)cc1 | Weak_effect | Active | Weak_effect | – | – | –
COc1ccc(/C(C)=N/Nc2ccccc2)c(O)c1 | Active | Active | Active | – | – | –
COc1ccc(N/N=C/c2ccc([N+](=O)[O-])cc2)cc1 | – | Active | – | – | – | –
CN(C)c1ccc(/C=N/Nc2cccc(C(F)(F)F)c2)cc1 | Active | Active | Active | Active | 10% | 50%
CN(C)c1ccc(/C=N/Nc2ccc(C(F)(F)F)cc2)cc1 | Active | Active | Active | Active | – | –
O=[N+]([O-])c1cccc(N/N=C/c2ccc3ccccc3c2)c1 | Active | Weak_effect | Active | – | – | –
